Test results from PMC4876928 (Clinical cancer research : an official journal of the …, 2016).

What was measured:
[1] = in vitro; weakly basic molecule; cited from earlier work
[2] = Plasma pharmacokinetics in patients; type: in vivo, human; conditions: for half-life: human, plasma, po
Outline: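 Oral test compound was given as a single dose on day 1 (7-day run-in for terminal half-life), then QD from day 8. PPI cohort: rabeprazole 20 mg days 4-7, co-dosed day 8, intensive sampling day 8. Quantified by LC-MS/MS.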

advanced solid tumors = assay: Tumor response by RECIST v1.0 / modified RECIST; type: in vivo, human

In the case of Cc1c(CN2CCN(C(=O)[C@H](C)O)CC2)sc2c(N3CCOCC3)nc(-c3cnc(N)nc3)nc12 [apitolisib], the drug solubility [1] is listed as “pH-dependent drug solubility”, the half-life ([2]; mean terminal elimination half-life, patients) is listed as 678 min and the half-life ([2]; terminal elimination half-life, range, patients) is listed as 196 to 2720 min. For the same compound, the “time of peak mean plasma concentration after dose” value ([2]; oral, patients) was 1 to 2 h, the “impact of PPI on apitolisib PK” value ([2]; rabeprazole 20 mg daily for 5 days, 6 patients) was “no significant impact” and the accumulation ([2]; repeated QD doses) was “less than 1.2”. For the same compound, the “Median time on study” value (advanced solid tumors; 40 mg 28/28) was 2.9 months, the “stable disease with tumor regression” value (advanced solid tumors; 40 mg 28/28) was 20 patients and the “time on study, range” value (advanced solid tumors; 40 mg 28/28) was 1-21.2 months. The PRs (advanced solid tumors; 40 mg 28/28, 49 RECIST evaluable patients) was “Five”, the “PD as best radiological response” value (advanced solid tumors; 14 evaluable patients with PIK3CA mutations, 40 mg 28/28) was 3 and the “PRs as best radiological response” value (advanced solid tumors; 14 evaluable patients with PIK3CA mutations, 40 mg 28/28, 1 confirmed) was 3. For the same compound, the “PR rate in MPM patients” value (advanced solid tumors; MPM) was 12%, the “Median time on study” value (advanced solid tumors; MPM, 30 mg 28/28) was 4 months and the “time on study, range” value (advanced solid tumors; MPM, 30 mg 28/28) was 0.5-38.9 months. The “patients on study for more than 6 months” value (advanced solid tumors; MPM, 30 mg 28/28 (8 patients)) was 30%, the partial response rate (advanced solid tumors; RP2D 40 mg QD) was 10.2% and the “dose from which anti-tumor activity was apparent” value (advanced solid tumors; in vivo) was 8 mg. For the same compound, the “response rate with enrichment for PIK3CA mutations” value (advanced solid tumors; in vivo) was 18.8%, the “single agent response rate” value (advanced solid tumors; in vivo) was 10-19% and the time on apitolisib (advanced solid tumors; one patient, metastatic clear cell ovarian cancer, 40 mg 28/28) was 282 days. For the same compound, the “maximal tumor shrinkage, change from baseline” value (advanced solid tumors; one patient, metastatic clear cell ovarian cancer, E545K PIK3CA, 40 mg 28/28) was −48.3%, the “patients continuing on study for over 12 months” value (advanced solid tumors; stage 1 (3 patients)) was 5% and the “partial responses (PR)” value (advanced solid tumors; stage 1, among 56 patients) was 4. It also gave a confirmed responses (advanced solid tumors; stage 1, 32 mg QD 21/28 and 50 mg QD 21/28) of 2.
